Experiment [1] deals with Signal transducer and activator of transcription 3 (Homo sapiens) (UniProt P40763). The experiment in a line: Inhibition of STAT3 upto 10 uM by Western blotting. The method in brief: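 Phosphotyrosine Stat3 levels in treated cells, tested up to 10 µM. Cells washed in ice-cold PBS, lysed in SDS sample buffer, equal protein run on SDS-PAGE and transferred to PVDF. Blots blocked in 5% nonfat milk/TBST, then phospho-Stat3 and β-tubulin antibodies at 4 °C overnight, secondary 2 h room temperature, ECL detection. IC50 derived.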
Chain of Signal transducer and activator of transcription 3 (Homo sapiens) (P40763 whole entry): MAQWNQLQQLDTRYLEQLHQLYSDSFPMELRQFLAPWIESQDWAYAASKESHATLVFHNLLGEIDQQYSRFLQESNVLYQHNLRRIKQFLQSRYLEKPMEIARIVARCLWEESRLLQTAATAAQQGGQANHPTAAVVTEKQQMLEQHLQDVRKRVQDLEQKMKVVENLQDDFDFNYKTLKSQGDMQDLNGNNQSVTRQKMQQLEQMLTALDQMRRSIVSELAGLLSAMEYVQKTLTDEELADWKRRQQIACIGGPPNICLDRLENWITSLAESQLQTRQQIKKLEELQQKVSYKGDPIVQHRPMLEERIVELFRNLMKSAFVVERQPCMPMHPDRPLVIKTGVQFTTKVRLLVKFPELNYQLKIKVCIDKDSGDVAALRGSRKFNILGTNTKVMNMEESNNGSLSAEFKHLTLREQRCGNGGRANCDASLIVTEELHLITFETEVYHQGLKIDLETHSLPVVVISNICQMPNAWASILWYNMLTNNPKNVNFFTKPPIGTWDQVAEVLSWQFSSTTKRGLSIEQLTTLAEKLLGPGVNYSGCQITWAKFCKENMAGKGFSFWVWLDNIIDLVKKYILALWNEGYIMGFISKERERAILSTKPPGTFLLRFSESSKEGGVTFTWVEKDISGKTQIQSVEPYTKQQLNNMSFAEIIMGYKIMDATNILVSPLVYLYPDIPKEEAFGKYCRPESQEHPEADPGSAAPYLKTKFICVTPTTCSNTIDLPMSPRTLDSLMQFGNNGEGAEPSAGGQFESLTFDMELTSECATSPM
A general note: In western blotting, separated proteins are transferred to a membrane and probed.

In experiment [2] the test system is A549. The experiment in a line: Cytotoxicity against human A549 cells upto 10 uM after 72 hrs by SRB assay. It counts as functional, cell-based. In a few lines: (§1)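 A549/ATCC (human non-small-cell lung) or BEL-7402 (human hepatocellular) cells plated 24 h before treatment, then continuously exposed to a range of concentrations for 72 h. Cells fixed and stained with sulforhodamine B, bound dye solubilized in 10 mM Tris, absorbance read at 565 nm. IC50 derived.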
Background: The SRB assay estimates cell density from bound dye.

Experiment [3] has as its system Bel-7402. The experiment can be described thus: Cytotoxicity against human Bel7402 cells upto 10 uM after 72 hrs by SRB assay. It counts as functional, cell-based. The method in brief: as §1
The test system of experiment [4] is A549. The experiment in a line: Cytotoxicity against human A549 cells after 72 hrs by SRB assay. The conditions noted are these: A549, 72 h. Format: functional, cell-based. In a few lines:
as §1

Experiment [5] deals with Bel-7402. The experiment in a line: Cytotoxicity against human Bel7402 cells after 72 hrs by SRB assay. Format: functional, cell-based. The conditions noted are these: Bel-7402, 72 h. In a few lines:
as §1

From ChEMBL document CHEMBL1152327, “Cucurbitane-type triterpenoids from the stems of Cucumis melo” (J Nat Prod, 2009) come the findings set out here.

SMILES strings stand for the structures. Active and inactive are the calls of the source. The calls are words filed in the database; no cut-off is given here.

Consider `CC(=O)[C@H]1[C@H](O)C[C@@]2(C)[C@@H]3CC=C4[C@@H](C[C@H](O[C@@H]5O[C@H](CO)[C@@H](O)[C@H](O)[C@H]5O)C(=O)C4(C)C)[C@]3(C)C(=O)C[C@]12C`, for which the inhibition result in experiment [1] was “inactive”. The outcome in experiment [2] and in experiment [3] was inactive.

`C/C(=C\[C@@H]1C[C@](C)(O)[C@H]2[C@@H](C[C@@]3(C)[C@@H]4[C@@H](O)C=C5[C@@H](C[C@H](O)[C@H](O)C5(C)C)[C@]4(C)C(=O)C[C@]23C)O1)CO`: in experiment [1], the inhibition result is “inactive”. Moreover, the result in experiment [2] and in experiment [3] was inactive.

For `CC(C)(O)CCC(=O)[C@](C)(O)[C@H]1[C@H](O)C[C@@]2(C)[C@@H]3CC=C4[C@@H](C[C@H](O)C(=O)C4(C)C)[C@]3(C)C(=O)C[C@]12C`, the inhibition entry in experiment [1] is “inactive”. The outcome in experiment [2] and in experiment [3] was inactive.

Consider `CC(=O)OC(C)(C)/C=C/C(=O)[C@](C)(O)[C@H]1[C@H](O)C[C@@]2(C)[C@@H]3[C@@H](O)C=C4[C@@H](C[C@H](O)C(=O)C4(C)C)[C@]3(C)C(=O)C[C@]12C` [7BETA-HYDROXYCUCURBITACIN B], for which the inhibition result in experiment [1] was “inactive”. Moreover, the IC50 in experiment [4] worked out at 3210 nM; in experiment [5] it was 7590 nM.

Consider `CC(=O)OC(C)(C)/C=C/C(=O)[C@](C)(O)[C@H]1[C@H](O)C[C@@]2(C)[C@@H]3CC=C4[C@@H](C[C@H](O[C@@H]5O[C@H](CO)[C@@H](O)[C@H](O)[C@H]5O)C(=O)C4(C)C)[C@]3(C)C(=O)C[C@]12C`, for which the inhibition entry in experiment [1] was “inactive”. Further, the result in experiment [2] and in experiment [3] was inactive.

As to `CC(=O)OC(C)(C)/C=C/C(=O)[C@](C)(O)[C@H]1[C@H](O)C[C@@]2(C)[C@@H]3CC=C4[C@@H](C[C@H](O)C(=O)C4(C)C)[C@]3(CO)C(=O)C[C@]12C` [CUCURBITACIN A], the inhibition result in experiment [1] is “inactive”. Further, the IC50 in experiment [4] amounted to 400 nM; in experiment [5], 300 nM.

Turning to `CC(C)=CCC[C@@H](C)[C@H]1CC[C@@]2(C)[C@@H]3CC=C4[C@H](CCCC4(C)C)[C@H]3C(=O)C[C@]12C`, in experiment [1], the inhibition result is “inactive”. The result in experiment [2] and in experiment [3] was inactive.

Turning to `CC(C)(O)/C=C/C(=O)[C@](C)(O)[C@H]1[C@H](O)C[C@@]2(C)[C@@H]3CC=C4[C@@H](C[C@H](O[C@@H]5O[C@H](CO)[C@@H](O)[C@H](O)[C@H]5O)C(=O)C4(C)C)[C@]3(C)C(=O)C[C@]12C`, in experiment [1], the inhibition result was “inactive”. In addition, the result in experiment [2] and in experiment [3] was inactive.

Turning to `C/C(=C\[C@@H]1C[C@](C)(O)[C@H]2[C@@H](C[C@@]3(C)[C@@H]4[C@@H](O)C=C5[C@@H](C[C@H](O[C@@H]6O[C@H](CO)[C@@H](O)[C@H](O)[C@H]6O)[C@H](O)C5(C)C)[C@]4(C)C(=O)C[C@]23C)O1)CO`, the inhibition result in experiment [1] was “inactive”. For the same compound, the outcome in experiment [2] and in experiment [3] was inactive.

As for `CC(C)(O)/C=C/C(=O)[C@](C)(O)[C@H]1[C@H](O)C[C@@]2(C)[C@@H]3CC=C4[C@@H](C[C@H](O)C(=O)C4(C)C)[C@]3(CO)C(=O)C[C@]12C`, the inhibition result in experiment [1] was “inactive”. Moreover, the outcome in experiment [2] and in experiment [3] was inactive.

`CC(=O)OC(C)(C)/C=C/C(=O)[C@](C)(O)[C@H]1[C@H](O)C[C@@]2(C)[C@@H]3CC=C4[C@@H](C[C@H](O[C@@H]5O[C@H](CO)[C@@H](O)[C@H](O)[C@H]5O)C(=O)C4(C)C)[C@]3(CO)C(=O)C[C@]12C`: the inhibition entry in experiment [1] was “inactive”. Besides, the outcome in experiment [2] and in experiment [3] was inactive.

Regarding `CC(=O)OC(C)(C)/C=C/C(=O)[C@](C)(O)[C@H]1[C@H](O)C[C@@]2(C)[C@@H]3CC=C4[C@H](C[C@H](O)C(=O)C4(C)C)[C@]3(C)C(=O)C[C@]12C` [CUCURBITACIN B], the IC50 in experiment [4] was 10 nM; in experiment [5], 8 nM.

For the compound `CC1(C)C(=O)[C@@H](O)C[C@@H]2C1=CC[C@@H]1[C@@]2(C)C(=O)C[C@]2(C)[C@@H]([C@@](C)(O)C(=O)CC(O)C(C)(C)O)[C@H](O)C[C@@]12C` (some centres not stated), in experiment [1], the inhibition result was “inactive”. Also, the result in experiment [2] and in experiment [3] was inactive.

As to `CC(=O)OC(C)(C)CCC(=O)[C@](C)(O)[C@H]1[C@H](O)C[C@@]2(C)[C@@H]3[C@@H](O)C=C4[C@@H](C[C@H](O)C(=O)C4(C)C)[C@]3(C)C(=O)C[C@]12C`, the inhibition entry in experiment [1] was “inactive”. The result in experiment [2] and in experiment [3] was inactive.

As for `CC1(C)C(=O)[C@@H](O)C[C@@H]2C1=CC[C@@H]1[C@@]2(C)C(=O)C[C@]2(C)[C@@H]([C@@](C)(O)C(=O)C[C@H](O)C(C)(C)O)[C@H](O)C[C@@]12C`, the inhibition result in experiment [1] is “inactive”. The outcome in experiment [2] and in experiment [3] was inactive.

For the compound `CC(=O)OC(C)(C)CCC(=O)[C@](C)(O)[C@H]1[C@H](O)C[C@@]2(C)[C@@H]3CC=C4[C@@H](CC(=O)[C@H](O)C4(C)C)[C@]3(C)C(=O)C[C@]12C`, in experiment [1], the inhibition result is “inactive”. Moreover, the outcome in experiment [2] and in experiment [3] was inactive.

As for `CC(=O)OC(C)(C)CCC(=O)[C@](C)(O)[C@H]1[C@H](O)C[C@@]2(C)[C@@H]3CC=C4[C@@H](C[C@H](O)C(=O)C4(C)C)[C@]3(C)C(=O)C[C@]12C`, the inhibition entry in experiment [1] was “inactive”. In addition, the outcome in experiment [2] and in experiment [3] was inactive.

`CC(=O)[C@H]1[C@H](O)C[C@@]2(C)[C@@H]3CC=C4[C@@H](C[C@H](O)C(=O)C4(C)C)[C@]3(C)C(=O)C[C@]12C`: the inhibition entry in experiment [1] is “inactive”. Besides, the result in experiment [2] and in experiment [3] was inactive.

On to `CC(C)(O)CCC(=O)[C@](C)(O)[C@H]1[C@H](O)C[C@@]2(C)[C@@H]3CC=C4[C@@H](CC(=O)[C@H](O)C4(C)C)[C@]3(C)C(=O)C[C@]12C`, for which the inhibition result in experiment [1] is “inactive”. In addition, the outcome in experiment [2] and in experiment [3] was inactive.

Turning to `CC(C)(O)CCC(=O)[C@](C)(O)[C@H]1[C@H](O)C[C@@]2(C)[C@@H]3CC=C4[C@@H](C[C@H](O)C(=O)C4(C)C)[C@]3(CO)C(=O)C[C@]12C`, the inhibition entry in experiment [1] was “inactive”. Further, the result in experiment [2] and in experiment [3] was inactive.

With `C/C(=C\C(O)C[C@](C)(O)[C@H]1[C@H](O)C[C@@]2(C)[C@@H]3CC=C4[C@@H](C[C@H](O)C(=O)C4(C)C)[C@]3(C)C(=O)C[C@]12C)CO` (some centres not stated), in experiment [1], the inhibition result is “inactive”. Also, the result in experiment [2] and in experiment [3] was inactive.

Usually IC50 stands for the point on the concentration scale where inhibition reaches its midpoint. Read a high IC50 as weaker potency in that assay.
